Shown are actives, neighbours in structure and some others; about 3.3% of the full set was active somewhere.
PRMT1 inh – inhibitors of human PRMT1; 1.3% of 370,000 active; recombinant PRMT1, activity-based probe fluorescence polarization; inhibition, % at 2.79 µM; Q99873;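 active = inhibition above about 21% made by adding two undisclosed values, limit read from the data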
UHRF1 binding – blocks human UHRF1 binding to methylated DNA | Q96T88 | UHRF1 binding to methylated oligo, TR-FRET | inhibition, % at 4.4 µM | 0.75% of 370,000 active | AID 687016; in the data active = inhibition above about 21%;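 also: UHRF1 SRA domain binding a hemimethylated CpG hairpin DNA probe; 0% = median of test compound wells and 100% = reference inhibitor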
LEDGF integ inh – blocks HIV-1 LEDGF/p75-dependent DNA integration; TR-FRET IN-LEDGF/p75 DNA integration, Eu/Cy5; inhibition, % at 3.7 µM; 0.64% of 370,000 active; AID 743269;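 active = inhibition above the screen-wide mean plus 3 SD, cut at about 13% in these data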;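 also: signal is the Cy5 over europium emission ratio at 671 and 618 nm; 0% = plate median of compound wells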
MBD2 DNA inh – inhibitors of human MBD2 binding to methylated oligonucleotide; TR-FRET; AID 686964; Q9UBB5; inhibition, % at 4.4 µM; 0.31% of 370,000 active; in the data active = inhibition above about 13%
Target sequence (Q9UBB5 whole entry, looked up): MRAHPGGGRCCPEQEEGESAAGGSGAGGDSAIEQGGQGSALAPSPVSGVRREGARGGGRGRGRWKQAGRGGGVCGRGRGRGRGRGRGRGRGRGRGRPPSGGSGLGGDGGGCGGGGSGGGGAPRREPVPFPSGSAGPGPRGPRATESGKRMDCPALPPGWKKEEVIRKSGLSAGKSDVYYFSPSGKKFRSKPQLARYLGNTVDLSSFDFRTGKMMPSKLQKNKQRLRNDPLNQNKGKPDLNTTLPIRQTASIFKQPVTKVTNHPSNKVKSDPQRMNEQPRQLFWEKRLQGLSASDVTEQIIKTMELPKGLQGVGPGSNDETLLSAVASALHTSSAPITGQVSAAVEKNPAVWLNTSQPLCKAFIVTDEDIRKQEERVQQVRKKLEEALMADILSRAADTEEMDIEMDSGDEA
TDP2 absorb – TDP2 (human) inhibition, absorbance primary screen; recombinant TDP2, T5PNP hydrolysis, p-nitrophenol absorbance 415 nm; O95551; 0.34% of 370,000 active; inhibition, % at 12.8 µM;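 active = inhibition above the mean of all tested compounds plus 3 SD, set per campaign, cut at about 25% in these data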;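 also: 0% = DMSO with enzyme and 100% = buffer with substrate but no TDP2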
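Material: recombinant human TDP2; quantity: TDP2 enzyme at 120 nM final; medium: Tris-HCl pH 7.5 with MgCl2; compound: single concentration, 12.8 µM nominal, with 1% DMSO; incubation: 2 h enzyme incubation at 37 °C; signal: epi absorbance; measure: percent inhibition; benchmarks: high control without enzyme, low control DMSO plus TDP2; repeats: singlicate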
SIAE primary – blocks human sialic acid acetylesterase | SIAE FP-Rh probe binding, fluorescence polarization | inhibition, % at 9.66 µM | 0.69% of 370,000 active;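 active = inhibition above a cutoff: mean of compounds within the control limits plus 3 SD of those, cut at about 17% in these data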;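 also: 0% = plate median of compound wells and 100% = probe without SIAE protein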
SIAE inh conf – confirmation of human SIAE inhibitors | SIAE FP-Rh activity-based probe, fluorescence polarization | 13% of 2,300 active | inhibition, % at 9.66 µM | AID 1117263 | shares compounds with SIAE primary;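 active = mean inhibition of the replicates above the hit cutoff set in the primary screen, cut at about 17% in these data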;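 also: 0% = SIAE with DMSO and probe and 100% = probe without SIAE; inhibitors lower polarization as more probe stays unbound to SIAE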
Starred values were filed as active, the others as inactive.

Results for CN(C)c1cccc(/C=C2\CC3(OC(=O)c4ccc(F)cc4)CCCN2C3)c1 (stereo not drawn) ?
PRMT1 inh: 1.6; UHRF1 binding: -2.2; LEDGF integ inh: 0.1; MBD2 DNA inh: 0.9; TDP2 absorb: -2.3; SIAE primary: 8.4

What do the screens show for `CC(C)Nc1nnc(SCC(=O)Nc2ccc3c(c2)C(=O)c2ccccc2C3=O)s1`?
PRMT1 inh: 1.3; UHRF1 binding: 0.8; LEDGF integ inh: 0.1; MBD2 DNA inh: -7.2; TDP2 absorb: 3.4; SIAE primary: 26.8*; SIAE inh conf: -10.6

What do the screens show for `COc1ccc(-c2nc(SCC(=O)NC3CCCC3)c(-c3ccc(OC)cc3)[nH]2)cc1`?
PRMT1 inh: 4.3; UHRF1 binding: 0.6; LEDGF integ inh: -5.1; MBD2 DNA inh: 1.4; TDP2 absorb: -7.9; SIAE primary: 17.9*; SIAE inh conf: 6.1

What do the screens show for `O=C(O)c1ccc(N2C(=O)/C(=C/C=C/c3ccccc3)SC2=S)cc1`?
PRMT1 inh: 7.7; UHRF1 binding: 16.8; LEDGF integ inh: -0.1; MBD2 DNA inh: 7.6; TDP2 absorb: 10.0; SIAE primary: 4.1

Results for CCC[C@H]1[C@@H](NC(=O)c2cccc(N(C)C)c2)CC[C@@]23CCCN2C(=O)CCC[C@@H]13 ?
PRMT1 inh: -1.3; UHRF1 binding: -1.8; LEDGF integ inh: -1.9; MBD2 DNA inh: 1.2; TDP2 absorb: 5.7; SIAE primary: 3.6

Results for CCN(CC)c1ccc(C(=O)N2CCN(Cc3ccccc3)CC2)cc1 ?
PRMT1 inh: -1.0; UHRF1 binding: 5.9; LEDGF integ inh: 3.9; MBD2 DNA inh: -0.6; TDP2 absorb: -7.7; SIAE primary: 1.2

What do the screens show for `OC(c1ccccc1)(c1ccccc1)C1CCN(CCCOc2ccncc2)CC1`?
PRMT1 inh: -1.4; UHRF1 binding: 0.7; LEDGF integ inh: 1.2; MBD2 DNA inh: -0.9; TDP2 absorb: 1.0; SIAE primary: 21.8*; SIAE inh conf: -0.5

Results for CCCCCN1CCCCC(NC(=O)c2cccc(F)c2)C1=O (stereo not drawn) ?
PRMT1 inh: -0.9; UHRF1 binding: 9.7; LEDGF integ inh: -0.7; MBD2 DNA inh: 4.9; TDP2 absorb: 5.8; SIAE primary: -0.4

What do the screens show for `CSCC[C@H](NC(=O)[C@@H]1Cc2ccccc2CN1)C(=O)Nc1ccc2c(c1)OCO2`?
PRMT1 inh: 2.3; UHRF1 binding: -1.4; LEDGF integ inh: -2.2; MBD2 DNA inh: 1.3; TDP2 absorb: 4.6; SIAE primary: 17.6*; SIAE inh conf: 1.0

How did CC(=O)Nc1cc(NC(C)=O)cc(C(=O)NCC2(N3CCOCC3)CCCCC2)c1 do in these assays?
PRMT1 inh: -1.4; UHRF1 binding: 0.7; LEDGF integ inh: -2.2; MBD2 DNA inh: 1.1; TDP2 absorb: 12.0; SIAE primary: 21.4*; SIAE inh conf: -2.9

What do the screens show for `CSc1cccc(NC(=S)N(CCN(C)C)C(C)c2ccncc2)c1` (stereo not drawn)?
PRMT1 inh: -2.6; UHRF1 binding: -0.5; LEDGF integ inh: -2.9; MBD2 DNA inh: 0.5; TDP2 absorb: -11.3; SIAE primary: 23.1*; SIAE inh conf: -4.9

Results for NC(=S)Nc1cccc2cc3ccccc3cc12 ?
PRMT1 inh: 5.5; UHRF1 binding: -6.3; LEDGF integ inh: -1.6; MBD2 DNA inh: -6.1; TDP2 absorb: 18.8; SIAE primary: 19.3*; SIAE inh conf: 7.0

How did COC(=O)c1ccc(-n2c(C)cc(C(=O)COC(=O)C3=COCCO3)c2C)cc1 do in these assays?
PRMT1 inh: -0.4; UHRF1 binding: -3.0; LEDGF integ inh: -1.4; MBD2 DNA inh: -1.8; TDP2 absorb: 1.4; SIAE primary: -2.0

Results for Cn1cccc1CC(=O)N/N=C/c1ccco1 ?
PRMT1 inh: 1.7; UHRF1 binding: -0.8; LEDGF integ inh: 4.7; MBD2 DNA inh: -2.3; TDP2 absorb: 0.4; SIAE primary: 3.2

Results for Fc1ccccc1Cn1ccc2ccc(-c3ccc4ccn(Cc5ccccc5)c4c3)cc21 ?
PRMT1 inh: 1.1; UHRF1 binding: 0.1; LEDGF integ inh: -1.9; MBD2 DNA inh: -4.3; TDP2 absorb: 9.4; SIAE primary: 8.7

How did C[C@H]1C(=O)CC[C@@]23CCCN2C(=O)CCC[C@@H]13 do in these assays?
PRMT1 inh: 6.1; UHRF1 binding: 2.1; LEDGF integ inh: 2.3; MBD2 DNA inh: 5.1; TDP2 absorb: -2.0; SIAE primary: 6.3

How did Cc1ccc(-n2ncc3c(N4CCN(c5ccccc5)CC4)ncnc32)c(C)c1 do in these assays?
PRMT1 inh: -3.1; UHRF1 binding: 0.9; LEDGF integ inh: -3.6; MBD2 DNA inh: -2.0; TDP2 absorb: 2.2; SIAE primary: 17.8*; SIAE inh conf: 2.5

How did Cc1ccc(CN2CCN(c3ncccn3)CC2)o1 do in these assays?
PRMT1 inh: -3.2; UHRF1 binding: -2.7; LEDGF integ inh: -2.7; MBD2 DNA inh: -1.4; TDP2 absorb: -0.4; SIAE primary: 0.2

What do the screens show for `N#C/C(=C\c1ccc(N2CCOCC2)o1)c1ccccc1`?
PRMT1 inh: 12.2; UHRF1 binding: 11.9; LEDGF integ inh: 4.9; MBD2 DNA inh: 0.0; TDP2 absorb: 7.2; SIAE primary: 7.1

What do the screens show for `O=Nc1c(-c2cccc([N+](=O)[O-])c2)nc2ncccn12`?
PRMT1 inh: -4.5; UHRF1 binding: -4.1; LEDGF integ inh: 6.3; MBD2 DNA inh: -2.5; TDP2 absorb: 15.7; SIAE primary: 18.0*; SIAE inh conf: 6.5

What do the screens show for `CCOC(=O)c1c(C)sc2c1N(C(=O)CN(CC)CC)c1ccccc1S2`?
PRMT1 inh: -0.5; UHRF1 binding: -1.4; LEDGF integ inh: -1.4; MBD2 DNA inh: 5.0; TDP2 absorb: -4.0; SIAE primary: 17.4*; SIAE inh conf: 0.7

What do the screens show for `CC(=O)Nc1ccc(C(=O)N/N=C/c2cc(Br)cc(Br)c2O)cc1`?
PRMT1 inh: 1.1; UHRF1 binding: -0.1; LEDGF integ inh: -4.2; MBD2 DNA inh: 4.2; TDP2 absorb: 0.0; SIAE primary: 32.7*; SIAE inh conf: 13.6

What do the screens show for `COc1cc(CCC(=O)NCCc2ccc(F)cc2)cc(OC)c1OC`?
PRMT1 inh: 0.2; UHRF1 binding: -2.7; LEDGF integ inh: -2.9; MBD2 DNA inh: 3.5; TDP2 absorb: 10.8; SIAE primary: 18.4*; SIAE inh conf: -11.6

How did CN1Cc2c(N3CCOCC3)nc3sc(C#N)c(N)c3c2CC1(C)C do in these assays?
PRMT1 inh: -2.2; UHRF1 binding: -5.5; LEDGF integ inh: -0.6; MBD2 DNA inh: -7.1; TDP2 absorb: 1.7; SIAE primary: 19.9*; SIAE inh conf: 4.0

What do the screens show for `CCOc1ccc(NC(=S)Nc2cccc3ccccc23)cc1`?
PRMT1 inh: 1.6; UHRF1 binding: -2.0; LEDGF integ inh: -4.2; MBD2 DNA inh: -4.4; TDP2 absorb: -2.2; SIAE primary: 17.8*; SIAE inh conf: -0.1

Screening results deposited in PubChem by The Scripps Research Institute Molecular Screening Center.
